{"data": "Measured values from different studies", "note": "Compare with care: the assays were run in different laboratories."}
{"SMILES": "Cc1ccc(C(=O)Nc2ccc(CN3CCN(C)CC3)c(C(F)(F)F)c2)cc1C#Cc1cnc2[nH]ncc2c1", "test system": "human, plasma", "conditions": "oral, 20 mg, healthy volunteers", "quantity": "half-life", "result": "1990 min"}
{"SMILES": "COc1ccc([C@@H](O)c2cc(-c3ncnc4cc(N5CCOCC5)ccc34)c(F)cc2Cl)nn1", "test system": "human, plasma", "conditions": "oral, 400 mg, single dose, patients", "quantity": "half-life", "result": "211 min"}
{"SMILES": "Cc1c(C(=O)O)ccc2c3n(nc12)[C@@H]1[C@H](C3)N(CC2CC2)[C@@]2(C(=O)Nc3cc(Cl)ccc32)[C@H]1c1cccc(Cl)c1F", "test system": "female mouse, plasma", "conditions": "intravenous", "quantity": "Vd", "result": "0.44 L/kg"}
{"SMILES": "CC(C)n1c(Nc2cccnc2)nc2cnc(Nc3ccc(N4CCN(C)CC4)cc3)nc21", "test system": "male human, plasma", "conditions": "oral, 100 mg, single dose", "quantity": "half-life", "result": "2120 min"}
{"SMILES": "Cn1cc(Nc2nc(N)nc(-c3cccc(-n4ccc5cc(C6CC6)cc(F)c5c4=O)c3CO)n2)cn1", "test system": "human, plasma", "conditions": "oral, 300 mg, single dose, fasted, healthy volunteers", "quantity": "half-life", "result": "582 min"}
{"SMILES": "NC(=S)NN=Cc1ncccc1N", "test system": "human, plasma", "conditions": "oral, 100 mg", "quantity": "half-life", "result": "90 min"}
{"SMILES": "NS(=O)(=O)OC[C@@H]1C[C@@H](n2ccc3c(N[C@H]4CCc5ccccc54)ncnc32)C[C@@H]1O", "test system": "human, plasma", "conditions": "intravenous, 35 mg/m², patients", "quantity": "half-life", "result": "306 min"}
{"SMILES": "O=[N+]([O-])c1ccc(-c2ccc(O)cc2)c2cccnc12", "test system": "male CD-1 mouse, plasma", "conditions": "oral, 5 mg/kg", "quantity": "Vd/F", "result": "157 L/kg"}
{"SMILES": "CNC(=O)n1ccc2cc(Oc3ccnc(NC(=O)c4ccc(C5CCN(CCO)CC5)cc4)c3)c(OCCOC)cc21", "test system": "human, plasma", "conditions": "oral, 35 mg, single dose, healthy volunteers", "quantity": "half-life", "result": "1260 min"}
{"SMILES": "N#C[C@@]12C[C@@H]1[C@@H](n1cnc3c(N[C@@H](C4CCC4)C4CC4)nc(I)nc31)[C@H](O)[C@@H]2O", "assay": "chemical stability", "test system": "simulated intestinal fluid", "conditions": "2 h", "quantity": "compound remaining", "result": "97.8%"}
